What was measured:
[1] = Inhibition of bovine brain PKC; parameters: species or system Bos taurus
[2] = Permeability from apical to basolateral side of human Caco-2 cell membrane; assay type: ADME, cell-based
[3] = Permeability from basolateral to apical side of human Caco-2 cell membrane; assay type: ADME, cell-based
Caco-2 = experiment: Ratio of permeability from apical to basolateral side over basolateral to apical side of human Caco-2 cell membrane; assay type: ADME, cell-based
Mus musculus [4] = experiment: Gastrointestinal toxicity in mouse assessed as tail bleeding time at 200 mg/kg, po after 30 mins; assay type: organism-based; parameters: dose 200 mg/kg, route oral; conditions: in vivo, 0.5 h
Summary of the method: (§1)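 Male mice (18–22 g) are dosed orally and compared with an NS group. At 30, 45, 60 and 90 min after dosing, each mouse is restrained in a tube holder and a 2-mm cut is made on the tail. Blood is wiped away every 30 s until flow stops, and the time to cessation is recorded.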

Mus musculus [5] = experiment: Gastrointestinal toxicity in mouse assessed as tail bleeding time at 200 mg/kg, po after 45 mins; assay type: organism-based; parameters: dose 200 mg/kg, route oral; conditions: in vivo, 0.75 h; summary of the method: as §1
Mus musculus [6] = experiment: Gastrointestinal toxicity in mouse assessed as tail bleeding time at 200 mg/kg, po after 60 mins; assay type: organism-based; parameters: dose 200 mg/kg, route oral; conditions: in vivo, 1 h; summary of the method: as §1
Mus musculus [7] = experiment: Gastrointestinal toxicity in mouse assessed as tail bleeding time at 200 mg/kg, po after 90 mins; assay type: organism-based; parameters: dose 200 mg/kg, route oral; conditions: in vivo, 1.5 h; summary of the method: as §1
Mus musculus [8] = experiment: Antiinflammatory activity in Kunming mouse assessed as inhibition of xylene-induced ear edema at 5 mg/kg, po after […]rs; assay type: functional
Summary of the method: (§2)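 Male Kunming mice receive the agent orally as a suspension in 0.5% CMC; the vehicle group gets CMC alone. After 30 min, 0.03 ml xylene is applied to both surfaces of the right ear, and the left ear serves as control. At 2 h, mice are killed and 7-mm ear punches are weighed. Edema is taken as right minus left punch weight, and inhibition is calculated versus vehicle. n = 11; ANOVA.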

Mus musculus [9] = experiment: Antiinflammatory activity in Kunming mouse assessed as inhibition of xylene-induced ear edema at 10 mg/kg, po after […]rs; assay type: functional; summary of the method: as §2
Mus musculus [10] = experiment: Antiinflammatory activity in Kunming mouse assessed as inhibition of xylene-induced ear edema at 20 mg/kg, po after […]rs; assay type: functional; summary of the method: as §2

Compound | IC50 [1] | Time (Mus musculus [4]) | Time (Mus musculus [5]) | Time (Mus musculus [6]) | Time (Mus musculus [7]) | further results
O=C(Cc1ccccc1)N[C@H]1CO[C@H](c2ccc([N+](=O)[O-])cc2)OC1 | 2850 µM | – | – | – | – | –
O=C(Cc1ccccc1)N[C@H]1CO[C@H](c2ccc(Cl)cc2)OC1 | 2710 µM | – | – | – | – | –
O=C(Cc1ccccc1)N[C@H]1CO[C@H](c2cccc([N+](=O)[O-])c2)OC1 | 2900 µM | – | – | – | – | –
C[C@@H]1O[C@H](c2ccc(Cl)cc2)OC[C@H]1NC(=O)Cc1ccccc1 | – | – | – | – | – | Papp A→B [2]: 10.2 ×10⁻⁶ cm/s; Papp B→A [3]: 6.86 ×10⁻⁶ cm/s; Ratio (Caco-2): 1.48
C[C@@H]1O[C@H](/C=C/c2ccccc2)OC[C@H]1NC(=O)Cc1ccccc1 | – | – | – | – | – | Papp A→B [2]: 8.8 ×10⁻⁶ cm/s; Papp B→A [3]: 7.15 ×10⁻⁶ cm/s; Ratio (Caco-2): 1.23
O=C(Cc1ccccc1)N[C@H]1CCO[C@H](c2ccc(Cl)cc2)OC1 | 2920 µM | – | – | – | – | –
O=C(Cc1ccccc1)N[C@H]1CCO[C@H](c2cccc([N+](=O)[O-])c2)OC1 | 2930 µM | – | – | – | – | –
O=C(Cc1ccccc1)N[C@H]1CCO[C@@H](c2ccc(Cl)cc2)OC1 | 2950 µM | – | – | – | – | –
N[C@H]1CO[C@@H](c2ccccc2)OC1 | – | 119.2 s | 118.8 s | 117.6 s | 118.7 s | –
O=C(Cc1ccccc1)N[C@H]1CO[C@@H](c2ccc([N+](=O)[O-])cc2)OC1 | 2770 µM | – | – | – | – | –
O=C(Cc1ccccc1)N[C@H]1CO[C@@H](c2cccc([N+](=O)[O-])c2)OC1 | 2810 µM | – | – | – | – | –
C[C@@H]1O[C@@H](c2ccc([N+](=O)[O-])cc2)OC[C@H]1NC(=O)Cc1ccccc1 | – | – | – | – | – | Papp A→B [2]: 10.4 ×10⁻⁶ cm/s; Papp B→A [3]: 6.98 ×10⁻⁶ cm/s; Ratio (Caco-2): 1.49
C[C@@H]1O[C@H](c2ccc([N+](=O)[O-])cc2)OC[C@H]1NC(=O)Cc1ccccc1 | – | – | – | – | – | Papp A→B [2]: 10.3 ×10⁻⁶ cm/s; Papp B→A [3]: 6.93 ×10⁻⁶ cm/s; Ratio (Caco-2): 1.49
O=C(Cc1ccccc1)N[C@H]1CO[C@@H](/C=C/c2ccccc2)OC1 | – | – | – | – | – | Papp A→B [2]: 8.97 ×10⁻⁶ cm/s; Papp B→A [3]: 7.87 ×10⁻⁶ cm/s; Ratio (Caco-2): 1.14
N[C@H]1CCCO[C@H](c2ccc(Cl)cc2)OC1 | – | 117.9 s | 118.7 s | 119.1 s | 118.3 s | –
N[C@H]1CCCO[C@H](c2ccc([N+](=O)[O-])cc2)OC1 | – | 118.6 s | 120.3 s | 118.5 s | 117.7 s | –
N[C@H]1CCCO[C@H](c2cccc([N+](=O)[O-])c2)OC1 | – | 117.8 s | 117.9 s | 121.5 s | 118 s | –
N[C@H]1CCCO[C@@H](c2ccc(Cl)cc2)OC1 | – | 119.4 s | 117.5 s | 118.4 s | 117.8 s | –
N[C@H]1CCCO[C@@H](c2cccc([N+](=O)[O-])c2)OC1 | – | 119.3 s | 118.2 s | 118.5 s | 119.3 s | –
N[C@H]1CCO[C@@H](c2ccc([N+](=O)[O-])cc2)OC1 | – | 117.8 s | 118.5 s | 117.9 s | 117.2 s | –
N[C@H]1CCO[C@@H](c2cccc([N+](=O)[O-])c2)OC1 | – | 120.1 s | 118.7 s | 118.5 s | 118.6 s | –
N[C@H]1CO[C@H](c2ccccc2)OC1 | – | 119.3 s | 119.2 s | 119.7 s | 119.6 s | –
C[C@@H]1O[C@@H](c2cccc([N+](=O)[O-])c2)OC[C@H]1N | – | 118.9 s | 119.2 s | 117.4 s | 118.3 s | –
N[C@H]1CO[C@H](c2ccc(Cl)cc2)OC1 | – | 119 s | 118.9 s | 118.7 s | 119.6 s | –
C[C@@H]1O[C@H](c2ccccc2)OC[C@H]1N | – | 118.7 s | 118.9 s | 118.6 s | 118.9 s | –
N[C@H]1CO[C@H](c2cccc([N+](=O)[O-])c2)OC1 | – | 118.8 s | 118 s | 118.4 s | 118.7 s | –

Compound | IC50 [1] | Time (Mus musculus [4]) | Time (Mus musculus [5]) | Time (Mus musculus [6]) | Time (Mus musculus [7]) | further results
Cc1ccc([C@H]2OC[C@@H](N)CO2)cc1 | – | 118.3 s | 119 s | 118.7 s | 118.4 s | –
N[C@H]1CO[C@@H](c2ccc([N+](=O)[O-])cc2)OC1 | – | 119.4 s | 118.7 s | 120.6 s | 119.4 s | –
C[C@@H]1O[C@@H](c2ccc(Cl)cc2)OC[C@H]1NC(=O)Cc1ccccc1 | – | – | – | – | – | Papp A→B [2]: 10.2 ×10⁻⁶ cm/s; Papp B→A [3]: 7 ×10⁻⁶ cm/s; Ratio (Caco-2): 1.46
N[C@H]1CCO[C@@H](c2ccc(Cl)cc2)OC1 | – | 118.4 s | 119.6 s | 118.6 s | 119 s | –
N[C@H]1CCO[C@H](c2ccc([N+](=O)[O-])cc2)OC1 | – | 118.5 s | 119 s | 118.6 s | 117.9 s | –
N[C@H]1CCO[C@H](c2cccc([N+](=O)[O-])c2)OC1 | – | 117.9 s | 118.6 s | 119 s | 118.5 s | –
C[C@@H]1O[C@H](c2cccc([N+](=O)[O-])c2)OC[C@H]1N | – | 118.9 s | 118.2 s | 119.5 s | 118.2 s | –
O=C(Cc1ccccc1)N[C@H]1CO[C@@H](c2ccc(Cl)cc2)OC1 | 2690 µM | – | – | – | – | –
Cc1ccc([C@@H]2OC[C@@H](N)[C@H](C)O2)cc1 | – | 120.4 s | 118.5 s | 118.9 s | 117.7 s | –
C[C@@H]1O[C@H](c2ccc(Cl)cc2)OC[C@H]1N | 1140 µM | 119.6 s | 118.6 s | 118.7 s | 118.6 s | inhibition in vivo at 5 mg/kg (Mus musculus [8]): 29.8%; inhibition in vivo at 10 mg/kg (Mus musculus [9]): 46.2%; inhibition in vivo at 20 mg/kg (Mus musculus [10]): 67.9%; Papp A→B [2]: 11.7 ×10⁻⁶ cm/s; Papp B→A [3]: 6.88 ×10⁻⁶ cm/s; Ratio (Caco-2): 1.7
O=C(Cc1ccccc1)N[C@H]1CCO[C@@H](c2cccc([N+](=O)[O-])c2)OC1 | 3010 µM | – | – | – | – | –
N[C@H]1CCO[C@H](c2ccc(Cl)cc2)OC1 | – | 117.9 s | 118.5 s | 119.2 s | 118.6 s | –
O=C(Cc1ccccc1)N[C@H]1CO[C@H](/C=C/c2ccccc2)OC1 | – | – | – | – | – | Papp A→B [2]: 8.86 ×10⁻⁶ cm/s; Papp B→A [3]: 7.32 ×10⁻⁶ cm/s; Ratio (Caco-2): 1.21
O=C(Cc1ccccc1)N[C@H]1CCO[C@H](c2ccc([N+](=O)[O-])cc2)OC1 | 2860 µM | – | – | – | – | –
O=C(Cc1ccccc1)N[C@H]1CCO[C@@H](c2ccc([N+](=O)[O-])cc2)OC1 | 2980 µM | – | – | – | – | –
N[C@H]1CCCO[C@@H](c2ccc([N+](=O)[O-])cc2)OC1 | – | 118.6 s | 119 s | 118.4 s | 117.6 s | –
C[C@@H]1O[C@H](c2ccc([N+](=O)[O-])cc2)OC[C@H]1N | 930 µM | 117.8 s | 118.1 s | 118.8 s | 119 s | inhibition in vivo at 5 mg/kg (Mus musculus [8]): 40.1%; inhibition in vivo at 10 mg/kg (Mus musculus [9]): 56.7%; inhibition in vivo at 20 mg/kg (Mus musculus [10]): 77.9%; Papp A→B [2]: 12.9 ×10⁻⁶ cm/s; Papp B→A [3]: 6.9 ×10⁻⁶ cm/s; Ratio (Caco-2): 1.86
C[C@@H]1O[C@@H](C=Cc2ccccc2)OC[C@H]1N | 1620 µM | 117.2 s | 118.6 s | 118.4 s | 119.2 s | inhibition in vivo at 20 mg/kg (Mus musculus [10]): 52.9%; Papp A→B [2]: 10.2 ×10⁻⁶ cm/s; Papp B→A [3]: 7.17 ×10⁻⁶ cm/s; Ratio (Caco-2): 1.43
C[C@@H]1O[C@H](C=Cc2ccccc2)OC[C@H]1N | 1700 µM | 120.7 s | 120.2 s | 117.6 s | 117.7 s | inhibition in vivo at 20 mg/kg (Mus musculus [10]): 51.6%; Papp A→B [2]: 10.3 ×10⁻⁶ cm/s; Papp B→A [3]: 7.06 ×10⁻⁶ cm/s; Ratio (Caco-2): 1.46
Cc1ccc([C@H]2OC[C@@H](N)[C@H](C)O2)cc1 | – | 120.9 s | 121 s | 119.8 s | 118.7 s | –
Cc1ccc([C@H]2OC[C@H](N)CO2)cc1 | – | 118.5 s | 119.2 s | 119.5 s | 117.8 s | –
N[C@H]1CO[C@H](c2ccc([N+](=O)[O-])cc2)OC1 | – | 119.5 s | 117.7 s | 118.6 s | 118.9 s | –
N[C@H]1CO[C@@H](c2ccc(Cl)cc2)OC1 | – | 118.5 s | 118.9 s | 120.9 s | 119.4 s | –
N[C@H]1CO[C@@H](c2cccc([N+](=O)[O-])c2)OC1 | – | 119.3 s | 118.2 s | 119.1 s | 120.2 s | –
C[C@@H]1O[C@@H](c2ccc(Cl)cc2)OC[C@H]1N | 1100 µM | 118.3 s | 118.9 s | 118.5 s | 118.7 s | inhibition in vivo at 5 mg/kg (Mus musculus [8]): 39.4%; inhibition in vivo at 10 mg/kg (Mus musculus [9]): 54.5%; inhibition in vivo at 20 mg/kg (Mus musculus [10]): 66.7%; Papp A→B [2]: 11.9 ×10⁻⁶ cm/s; Papp B→A [3]: 7.01 ×10⁻⁶ cm/s; Ratio (Caco-2): 1.7

— ChEMBL document CHEMBL1140692, “Toward the development of chemoprevention agents. Part II: Chemo-enzymatic synthesis and anti-inflammatory activities of a new class of 5-amino-2-substitutedphenyl-1,3-dioxacycloalkanes” (Bioorg Med Chem, 2007)
